This is a sample that favours compounds with a hit; in the whole collection about 5.8% have one here.
IDH1 mut inh: IDH1 R132H (human) inhibition | O75874 | IDH1 R132H reductase, diaphorase/resazurin fluorescence, 60 min | inhibition, % at 10 µM | actives 0.18% (n = 70,000) | AID 624101; in the data active = inhibition above about 34%; inconclusive = no clear call, values can overlap the other calls; inactive = below about 11%;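 also: 0% = DMSO and 100% = no enzyme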
Target sequence (O75874 whole entry R132H): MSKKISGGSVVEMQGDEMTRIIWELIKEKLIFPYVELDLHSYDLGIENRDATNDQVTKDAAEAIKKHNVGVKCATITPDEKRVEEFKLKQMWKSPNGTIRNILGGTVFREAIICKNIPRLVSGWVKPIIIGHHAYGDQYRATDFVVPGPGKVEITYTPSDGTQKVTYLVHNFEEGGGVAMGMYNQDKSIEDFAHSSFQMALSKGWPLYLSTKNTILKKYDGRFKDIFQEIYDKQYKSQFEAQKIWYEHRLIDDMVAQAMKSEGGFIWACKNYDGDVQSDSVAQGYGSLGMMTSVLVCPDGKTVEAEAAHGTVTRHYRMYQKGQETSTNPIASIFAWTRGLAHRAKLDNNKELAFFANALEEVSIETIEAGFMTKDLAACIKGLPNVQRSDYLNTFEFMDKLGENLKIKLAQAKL
Pf Dd2 growth: blocks growth of Plasmodium falciparum Dd2 parasites | P. falciparum Dd2 growth, SYBR Green, 72 h; stronger effect = lower value | activity change, % at 10 µM | actives 2.3% (n = 94,000) | AID 1159554; in the data active = activity change below about -80%; inconclusive = no clear call, values can overlap the other calls
GASC1 inh: KDM4C (human) demethylase inhibition; GST-KDM4C 2-372, H3K9me3 peptide, LANCE TR-FRET; actives 0.15% (n = 96,000); Q9H3R0; inhibition, % at 12.5 µM;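 active = mean replicate inhibition above about 25%, with at least 55% of replicates also reaching it, limit read from the data, passing the limit was not always enough; inconclusive = only one of those two conditions met; inactive = neither condition met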
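Material: GST-tagged GASC-1 (JMJD2C) catalytic fragment, aa 2-372. Input: enzyme final amount 10 nM. Medium: HEPES buffer, pH 7.5, plus ascorbate. Reagent: H3K9me3 peptide substrate, Fe(II), 2-oxoglutarate. Doses: single dose. Times: reaction 30 min RT, detection step 1 h RT. Measured by: LANCE TR-FRET. Evaluation: Fall in 671/618 emission ratio as inhibition.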
T cruzi growth-1: T. cruzi proliferation inhibition; T. cruzi beta-gal in NIH3T3, GalScreen luminescence, 90 h; inhibition, % at 8.34 µM; actives 5.9% (n = 77,000); AID 624255;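 active = mean inhibition above about 93%, with at least 55% of replicates each passing it, limit read from the data, passing the limit was not always enough; inconclusive = only one of those two conditions holds; inactive = neither condition holds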
T cruzi growth-2: blocks T. cruzi growth in NIH3T3 host cells; inhibition, % at 8.35 µM; actives 72% (n = 5,600); T. cruzi beta-gal in NIH3T3, GalScreen luminescence, 90 h; shares compounds with T cruzi growth-1;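 active = mean replicate inhibition above about 95% and at least 55% of replicates individually reaching it, limit read from the data; inconclusive = only one of the two criteria is met; inactive = neither criterion is met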
T cruzi growth-3: Trypanosoma cruzi proliferation inhibition; inhibition, % at 2.09 µM; shares compounds with T cruzi growth-1; actives 21% (n = 5,600); T. cruzi beta-gal in NIH3T3, GalScreen luminescence, 90 h;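 active = mean inhibition above about 95%, with at least 55% of replicates also reaching it, limit read from the data; inconclusive = meets just one of the two conditions; inactive = meets neither condition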;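 also: plate controls were neutral control median for no effect and positive control median for full effect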
NIH3T3 tox: cytotoxicity in mouse NIH/3T3 fibroblasts; AID 651742; NIH/3T3 viability, CellTiter-Glo ATP luminescence, 90 h; cytotoxicity (signal decrease), % at 8.35 µM; actives 14% (n = 5,600); shares compounds with T cruzi growth-1;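 active = mean signal decrease across replicates above about 35% based on untreated-well scatter, with enough replicates individually passing, limit read from the data; inconclusive = no rule stated though some were filed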;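 also: 0% = median of neutral control wells and 100% = median of positive control wells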
3T3 cytotox 2: kills mouse NIH/3T3 fibroblasts; shares compounds with T cruzi growth-1; NIH/3T3 viability, CellTiter-Glo ATP luminescence, 90 h; inhibition, % at 24.9 µM; actives 56% (n = 5,600); AID 651744;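 active = mean loss of cell viability signal at or above a set limit, and enough replicates individually reaching it; inconclusive = meets only the mean limit or only the replicate share; inactive = meets neither condition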;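 also: 0% = median of neutral control wells and 100% = median of positive control wells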
* hit, by the source's call; u = inconclusive; x = not tested or not shown.

SMILES	IDH1 mut inh	Pf Dd2 growth	GASC1 inh	T cruzi growth-1	T cruzi growth-2	T cruzi growth-3	NIH3T3 tox	3T3 cytotox 2
CC(C)CC#Cc1ccc2c(c1)O[C@@H](CN(C)C(=O)c1cccc(F)c1)[C@@H](C)CN([C@H](C)CO)S2(=O)=O	1.2	-22.9	-0.9	119.8*	98.7*	91.9	23.3	105.9*
Cc1noc(C)c1NC(=O)Nc1ccc2c(c1)CC(=O)N([C@@H](C)CO)C[C@H](C)[C@@H](CN(C)C(=O)Nc1ccc(C(F)(F)F)cc1)O2	-0.3	34.4	0.2	52.1	x	x	x	x
CC(C)CC#Cc1ccc2c(c1)O[C@@H](CN(C)C(=O)Cc1ccccc1)[C@@H](C)CN([C@H](C)CO)S2(=O)=O	0.3	-48.5	-2.4	127.0*	98.2*	112.5*	30.3	103.3*
O=C(C1CCOCC1)N1CC(=O)N2[C@H](C1)[C@@H](c1ccc(C#Cc3cccc(F)c3)cc1)[C@@H]2CO	x	-38.0	-1.5	x	x	x	x	x
Cc1ccc(S(=O)(=O)N(C)C[C@@H]2OCCCC[C@H](C)Oc3ccc(NC(=O)Nc4ccccc4)cc3C(=O)N([C@@H](C)CO)C[C@@H]2C)cc1	-1.2	-89.7*	0.3	108.0*	101.5*	70.7	-2.2	5.7
COc1ccc2c3c(n(C)c2c1)[C@@H](CO)N(C)CC31CN(C(=O)c2cccnc2)C1	x	-11.6	1.3	x	x	x	x	x
COc1ccc(NC(=O)Nc2ccc3c(c2)C(=O)N([C@@H](C)CO)C[C@@H](C)[C@@H](CN(C)S(=O)(=O)c2ccc(OC)cc2)OCCCC[C@H](C)O3)cc1	-0.1	9.9	-0.2	-48.2	x	x	x	x
COc1cccc(NC(=O)N(C)C[C@H]2Oc3cc(C#Cc4ccncc4)ccc3S(=O)(=O)N([C@@H](C)CO)C[C@@H]2C)c1	x	-54.3	-1.5	70.4	x	x	x	x
C[C@H](C(=O)N(C)C[C@H]1OCc2ccccc2-c2c(n(C)c3ccccc23)C(=O)N([C@H](C)CO)C[C@H]1C)c1ccccc1	x	-57.2	-1.5	x	x	x	x	x
C[C@H]1CN([C@@H](C)CO)C(=O)c2cc(NS(=O)(=O)c3cccs3)ccc2O[C@@H]1CN(C)S(=O)(=O)c1cn(C)cn1	-4.0	23.2	-0.2	31.8	x	x	x	x
O=C(C1CCOCC1)N1CC[C@@H]2[C@@H](CO)Nc3ccc(-c4ccc(F)cc4)cc3[C@@H]21	x	32.0	2.6	104.7*	99.1*	60.4	-12.6	13.7
CO[C@@H]1CN(C)C(=O)c2ccc(NC(=O)C3CC3)cc2OC[C@H](C)N(C(=O)c2ccccn2)C[C@@H]1C	0.0	20.6	2.0	-8.2	x	x	x	x
CC(C)CC#Cc1ccc2c(c1)O[C@H](CN(C)C(=O)Cc1ccncc1)[C@@H](C)CN([C@H](C)CO)S2(=O)=O	5.5	-65.0	1.0	u	100.7*	69.9	3.4	-7.0
O=C(C[C@@H]1CC[C@H]2[C@@H](COC[C@H](O)CN2Cc2cccc(C(F)(F)F)c2)O1)NCc1ccc(Cl)cc1	x	-21.2	0.2	125.2*	110.3*	22.0	2.5	27.9*
COc1cccc(S(=O)(=O)N2CCCCN3[C@H](CO)[C@H](c4ccc(-c5cccnc5)cc4)[C@H]3C2)c1	x	-38.0	-1.1	109.8*	97.4*	66.2	33.4	34.9*
COc1cccc(S(=O)(=O)Nc2ccc3c(c2)[C@H]2C[C@H](CC(=O)NCc4ccccc4F)O[C@H](CO)[C@H]2O3)c1	0.1	-43.7	0.0	143.5*	97.9*	-0.1	-15.8	2.5
COc1cc(Br)cc(/C=N/NC(=O)CCCCCC(=O)O)c1O	1.2	x	x	x	x	x	x	x
C[C@@H]1CN([C@@H](C)CO)C(=O)c2ccccc2-c2ccccc2CO[C@H]1CN(C)C(=O)Nc1ccnc(N2CCOCC2)c1	-1.1	-12.2	-1.0	108.7*	102.2*	91.9	6.1	11.4
C[C@@H]1CCCCO[C@H](CN(C)S(=O)(=O)c2ccc(Cl)cc2)[C@@H](C)CN([C@@H](C)CO)C(=O)c2cc(N(C)C)ccc2O1	0.5	-37.8	0.1	99.9*	111.4*	28.4	-16.9	-17.9
N#C[C@H]1[C@@H](c2ccc(C#CC3(O)CCCC3)cc2)[C@@H](CO)N1C(=O)C1CCCCC1	x	18.2	2.3	92.6	x	x	x	x
C[C@H](CO)N1C[C@H](C)[C@@H](CN(C)C(=O)Cc2ccccc2)Oc2ncc(C#Cc3ccccc3F)cc2C1=O	0.3	-25.3	-1.8	96.0*	108.4*	65.1	5.8	94.1*
CO[C@@H]1CN(C)C(=O)c2ccc(NC(=O)C3CC3)cc2OC[C@@H](C)NC[C@@H]1C	0.1	x	0.0	x	x	x	x	x
C[C@H](CO)N1C[C@H](C)[C@H](CN(C)Cc2ccc(Cl)c(Cl)c2)OCCCC[C@H](C)Oc2ccc(NC(=O)Nc3ccc(F)cc3)cc2C1=O	0.3	-12.0	-1.5	100.3*	83.4	108.4*	14.3	54.9*
C[C@@H]1CN([C@H](C)CO)C(=O)c2cccc(NC(=O)CCCCCC(=O)Nc3ccccc3N)c2O[C@H]1CN(C)Cc1ccc(-c2ccccc2)cc1	x	-91.5*	6.1	u	84.2	-13.7	-3.0	-6.9
COCC#Cc1ccc([C@@H]2[C@@H](CO)N3CCCCN(C(=O)CN(C)C)C[C@H]23)cc1	x	15.4	-0.7	106.3*	76.4	-16.7	-5.7	1.8
CC(C)NC(=O)Nc1ccc2c(c1)C(=O)N([C@H](C)CO)C[C@H](C)[C@H](CN(C)C(=O)Nc1ccc(F)cc1)OCCCC[C@H](C)O2	1.9	47.6	0.3	95.6*	103.7*	70.3	-1.3	-12.7
C[C@@H]1CCCCO[C@@H](CN(C)C(=O)CCCN(C)C)[C@H](C)CN([C@@H](C)CO)C(=O)c2cc(NS(=O)(=O)c3ccccc3)ccc2O1	4.1	57.4	0.4	16.2	x	x	x	x
COCC#Cc1cnc2c(c1)C(=O)N([C@H](C)CO)C[C@@H](C)[C@H](CN(C)C(=O)C1CC1)O2	x	12.3	0.3	97.2*	-13.7	-7.7	21.9	12.4

High-throughput results deposited in PubChem by Broad Institute.
